From ChEMBL document CHEMBL1154054, “Novel 4-(morpholin-4-yl)-N'-(arylidene)benzohydrazides: synthesis, antimycobacterial activity and QSAR investigations” (Eur J Med Chem, 2009)

Key:
Assay type in all cases: functional
Design in all cases: scale not given: the % may be the effect or the level left
[1] = system: Mycobacterium tuberculosis; assay: Antimycobacterial activity against Mycobacterium tuberculosis H37Rv assessed as reduction in relative light units at 0.05 ug/ml after 72 hrs by LRP assay
Procedure, shortened: (§1)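 Luciferase reporter phage assay on M. tuberculosis (H37Rv, or clinical isolates resistant to S, H, R and E). Each sample had two drug-free controls and four drug concentrations, incubated 72 h at 37 °C. High-titer phAE129 phage plus 0.1 M CaCl₂ was added, then 4 h at 37 °C. Equal volume D-luciferin (0.3 mM, pH 4.5 citrate) was added; RLU integrated 10 s, duplicate mean; % RLU reduction vs control.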

[2] = system: Mycobacterium tuberculosis; assay: Antimycobacterial activity against Mycobacterium tuberculosis H37Rv assessed as reduction in relative light units at 0.5 ug/ml after 72 hrs by LRP assay; procedure, shortened: as §1
[3] = system: Mycobacterium tuberculosis; assay: Antimycobacterial activity against Mycobacterium tuberculosis H37Rv assessed as reduction in relative light units at 5 ug/ml after 72 hrs by LRP assay; procedure, shortened: as §1
[4] = system: Mycobacterium tuberculosis; assay: Antimycobacterial activity against Mycobacterium tuberculosis H37Rv assessed as reduction in relative light units at 10 ug/ml after 72 hrs by LRP assay; procedure, shortened: as §1

O=C(N/N=C1\C=CCO1)c1ccc(N2CCOCC2)cc1
Activity [1]: 15.04% | Activity [2]: 96.9% | Activity [3]: 98.41% | Activity [4]: 97.55%

NNC(=O)c1ccncc1 [ISONIAZID]
Activity [1]: 96% | Activity [2]: 98.42% | Activity [3]: 99.01% | Activity [4]: 98.99%

O=C(N/N=C/c1cccc([N+](=O)[O-])c1)c1ccc(N2CCOCC2)cc1
Activity [1]: 9.118% | Activity [2]: 98.04% | Activity [3]: 98.4% | Activity [4]: 98.4%

Cc1ccc(/C=N/NC(=O)c2ccc(N3CCOCC3)cc2)cc1
Activity [1]: 24.19% | Activity [2]: 97.29% | Activity [3]: 97.75% | Activity [4]: 98.18%

O=C(N/N=C/c1ccc(Cl)cc1)c1ccc(N2CCOCC2)cc1
Activity [1]: 78.09% | Activity [2]: 98.02% | Activity [3]: 98.38% | Activity [4]: 99.26%

COc1cc(/C=N/NC(=O)c2ccc(N3CCOCC3)cc2)cc(OC)c1OC
Activity [1]: 49.68% | Activity [2]: 96.51% | Activity [3]: 97.59% | Activity [4]: 97.77%

COc1ccc(/C=N/NC(=O)c2ccc(N3CCOCC3)cc2)cc1
Activity [1]: 30.04% | Activity [2]: 96.24% | Activity [3]: 98.1% | Activity [4]: 97.18%

CN(C)c1ccc(/C=N/NC(=O)c2ccc(N3CCOCC3)cc2)cc1
Activity [1]: 20.85% | Activity [2]: 98.09% | Activity [3]: 98.49% | Activity [4]: 98.82%

O=C(N/N=C\C=C\c1ccccc1)c1ccc(N2CCOCC2)cc1
Activity [1]: 63.16% | Activity [2]: 98.96% | Activity [3]: 97.82% | Activity [4]: 97.32%

O=C(N/N=C/c1ccc(O)cc1)c1ccc(N2CCOCC2)cc1
Activity [1]: 51.79% | Activity [2]: 77.81% | Activity [3]: 97.53% | Activity [4]: 97.24%

O=C(N/N=C/c1ccc(F)cc1)c1ccc(N2CCOCC2)cc1
Activity [1]: 96.78% | Activity [2]: 98.22% | Activity [3]: 98.98% | Activity [4]: 99.09%
